Measurements gathered from unrelated publications.
Protocols differ between the studies behind these lines.
Target: Homeodomain-interacting protein kinase 3 (HIPK3, Homo sapiens, UniProt Q9H422)

CC(C)S(=O)(=O)c1ccc2nccc(Nc3ccc4sc(C5CCCC5)nc4c3)c2c1
activity vs control (enzyme activity; inhibitor; 1 µM): 102%

C1=C/COCc2cc(ccc2OCCN2CCCC2)Nc2nccc(n2)-c2cccc(c2)COC/1
remaining binding (binding; 0.1 µM): 15%

CCCCC(=O)Nc1ccc(-c2ccc3ncn(CCC)c(=O)c3c2)cn1
remaining binding (binding; competition with immobilised ligand; 0.5 µM): 100%

CN1CCN(C(=O)c2ccc(NC(=O)Nc3ccc(N(C)c4ccnc(Nc5ccc(CS(C)(=O)=O)cc5)n4)cc3)cc2)CC1
remaining binding (binding; competition with immobilised ligand; 1 µM): 71%

CO[C@@H]1[C@H](N(C)C(=O)c2ccccc2)C[C@H]2O[C@]1(C)n1c3ccccc3c3c4c(c5c6ccccc6n2c5c31)C(=O)NC4
inhibition (enzyme activity; inhibitor; 1 µM): 30%

Cc1ccc(NC(=O)c2ccnc(C(F)(F)F)c2)cc1-c1cc(OCCO)nc(N2CCOCC2)c1
remaining binding (binding; competition with immobilised ligand; 1 µM): 98%

C=CC(=O)N1CCC([C@@H]2CCNc3c(C(N)=O)c(-c4ccc(Oc5ccccc5)cc4)nn32)CC1
inhibition (enzyme activity; inhibitor; 1 µM): 4%

C#Cc1cc(-c2cc(Nc3nc(N[C@@H](C)c4ccc(F)cn4)ncc3Cl)n[nH]2)ccc1C=O
inhibition (enzyme activity; inhibitor; 0.2 µM): 39.6%
